Data as given in ChEMBL document CHEMBL1139744, “Rapid synthesis of 4-benzylidene and 4-[bis-(4-methoxyphenyl)-methylene-2-substituted phenyl-benzopyrans as potential selective estrogen receptor modulators (SERMs) using McMurry coupling reaction” (Bioorg Med Chem Lett, 2006).
pIC50: −log10 of the molar value. Calls of active or inactive are those of the source. The calls are words filed in the database; no cut-off is given here.

How the values were obtained:
Rattus norvegicus [1] = experiment: Antagonist activity at ER receptor assessed as inhibition of 17-alpha-ethynylestradiol-induced increase in uterine weight of Sprague-Dawley rat at 10 mg/kg/day, po; assay type: functional; settings: for inhibition in vivo at 10 mg/kg/day: Rattus norvegicus, Sprague-Dawley
How it was run: (§1)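 Oral dosing was given alongside 17α-ethynylestradiol (0.02 mg/kg) in rats, with vehicle and EE-alone groups. Fresh uterine weight was expressed as percent of the EE-alone group. Values are means ± SEM of at least six animals per group. Significance was tested against the corresponding EE-alone group (P<0.05, P<0.01).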

Rattus norvegicus [2] = experiment: Agonist activity at ER receptor assessed as increase in uterine weight of Sprague-Dawley rat at 10 mg/kg/day, po; assay type: functional
How it was run: (§2)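 Immature female rats were dosed orally once daily on days 28–30 of age, with a vehicle-only control group. At autopsy on day 31, 24 h after the last dose, a vaginal smear was taken and the uterus was excised, blotted and weighed fresh. Agonism was judged by uterine weight gain, vaginal opening and cornification versus vehicle. Values are means ± SEM, n≥6 per group.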

Rattus norvegicus [3] = experiment: Agonist activity at ER receptor assessed as increase in uterine weight of Sprague-Dawley rat at 10 mg/kg/day, po relative to control; assay type: functional; how it was run: as §2
MCF7 [4] = experiment: Antiproliferative activity against MCF7 cells […] after 48 hrs; assay type: functional; settings: Homo sapiens; for pIC50: MCF7, 48 h
How it was run: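 MCF-7 cells were trypsinized (0.05% trypsin–EDTA), plated at 10⁴ cells/well in MEM at pH 7.4, and left to attach for 24 h at 37 °C under CO₂. Compounds in ethanol/DMSO were added and incubated 48 h. Cells were fixed with cold 10% TCA for 1 h at 4 °C, stained with 0.4% SRB in 1% acetic acid for 30 min, and the stain was extracted with Tris base at pH 10.5. OD was read at 560 nm.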

[5] = target: T1, Estrogen receptor (Rattus norvegicus) (UniProt P06211); experiment: Displacement of [3H]estradiol from ER in rat uterus […] relative to estradiol
T1 sequence (whole entry): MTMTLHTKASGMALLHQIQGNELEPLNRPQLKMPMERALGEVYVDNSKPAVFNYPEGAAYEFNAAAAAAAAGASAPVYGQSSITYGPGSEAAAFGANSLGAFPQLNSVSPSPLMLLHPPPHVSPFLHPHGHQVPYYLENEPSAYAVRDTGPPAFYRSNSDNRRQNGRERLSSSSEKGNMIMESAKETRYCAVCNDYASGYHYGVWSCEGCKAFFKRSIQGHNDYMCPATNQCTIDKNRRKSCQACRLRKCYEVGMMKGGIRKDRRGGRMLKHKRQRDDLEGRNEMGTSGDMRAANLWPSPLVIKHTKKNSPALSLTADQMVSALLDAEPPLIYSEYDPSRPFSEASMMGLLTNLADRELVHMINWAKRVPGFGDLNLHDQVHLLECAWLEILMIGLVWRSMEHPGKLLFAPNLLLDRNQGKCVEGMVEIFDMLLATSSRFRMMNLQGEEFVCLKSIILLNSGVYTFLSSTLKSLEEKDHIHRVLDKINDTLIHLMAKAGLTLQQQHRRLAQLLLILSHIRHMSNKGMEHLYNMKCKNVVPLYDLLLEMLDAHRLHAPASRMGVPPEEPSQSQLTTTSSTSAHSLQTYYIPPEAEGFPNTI

Rattus norvegicus [6] = experiment: Activity at ER receptor assessed as additive effect on 17-alpha-ethynylestradiol-induced increase in uterine weight of Sprague-Dawley rat at 10 mg/kg/day, po; assay type: functional; how it was run: as §1
Rattus norvegicus [7] = experiment: Antagonist activity at ER receptor assessed as inhibition of increase in uterine weight of Sprague-Dawley rat at 10 mg/kg/day, po relative to 17-alpha-ethynylestradiol; assay type: functional; design: scale not given: the % may be the effect or the level left; how it was run: as §1
Rattus norvegicus [8] = experiment: Antagonist activity at ER receptor assessed as increase in uterine weight in Sprague-Dawley rat at 0.02 mg/kg/day, po; assay type: functional
Rattus norvegicus [9] = experiment: Agonist activity at ER receptor assessed as increase in uterine weight in Sprague-Dawley rat at 0.02 mg/kg/day, po; assay type: functional; how it was run: as §2
Rattus norvegicus [10] = experiment: Agonist activity at ER receptor assessed as increase in uterine weight of Sprague-Dawley rat at 0.02 mg/kg/day, po relative to control; assay type: functional; how it was run: as §2
MCF7 [11] = experiment: Antiproliferative activity against MCF7 cells at 3 mg/kg/day after 48 hrs; settings: Homo sapiens, MCF7, 48 h
Rattus norvegicus [12] = experiment: Antagonist activity at ER receptor assessed as inhibition of 17-alpha-ethynylestradiol-induced increase in uterine weight of Sprague-Dawley rat at 3 mg/kg/day, po; assay type: functional; how it was run: as §1
Rattus norvegicus [13] = experiment: Agonist activity at ER receptor assessed as increase in uterine weight of Sprague-Dawley rat at 3 mg/kg/day, po; assay type: functional; how it was run: as §2
Rattus norvegicus [14] = experiment: Agonist activity at ER receptor assessed as increase in uterine weight of Sprague-Dawley rat at 3 mg/kg/day, po relative to control; assay type: functional; how it was run: as §2
Rattus norvegicus [15] = experiment: Antagonist activity at ER receptor assessed as inhibition of increase in uterine weight of Sprague-Dawley rat at 3 mg/kg/day, po relative to 17-alpha-ethynylestradiol; assay type: functional; design: scale not given: the % may be the effect or the level left; how it was run: as §1

SMILES	RBA [5]	pIC50 (MCF7 [4])	Activity (Rattus norvegicus [1])	inhibition in vivo at 10 mg/kg/day (Rattus norvegicus [1])	Activity (Rattus norvegicus [2])	Activity (Rattus norvegicus [3])	Activity (MCF7 [4])	also measured
COc1ccc(C(=C2CC(c3ccc(O)cc3)Oc3cc(OC)ccc32)c2ccc(OC)cc2)cc1 (centres undefined)	0.097%		70.33 mg	17%	26 mg	86%	inactive	
COc1ccc(C(=C2CC(c3ccc(OCCN(C)C)cc3)Oc3cc(OC)ccc32)c2ccc(OC)cc2)cc1 (centres undefined)	< 0.001%						inactive	
COc1ccc(/C=C2\CC(c3ccc(O)cc3)Oc3cc(OC)ccc32)cc1 (centres undefined)	0.013%	5.06	88.33 mg		17.33 mg	24%		Activity (Rattus norvegicus [6]): 88.33 mg
COc1ccc2c(c1)OC(c1ccc(O)cc1)C/C2=C\c1ccc(OCc2ccccc2)cc1 (centres undefined)	0.02%		46.33 mg	29%	38.3 mg	153%	inactive	Activity (Rattus norvegicus [7]): 29%
C#C[C@]1(O)CC[C@H]2[C@@H]3CCc4cc(O)ccc4[C@H]3CC[C@@]21C [ETHINYL ESTRADIOL]								Activity (Rattus norvegicus [8]): 66.35 mg; Activity (Rattus norvegicus [9]): 66.35 mg; Activity (Rattus norvegicus [10]): 464%
CC/C(=C(\c1ccccc1)c1ccc(OCCN(C)C)cc1)c1ccccc1 [TAMOXIFEN]								pIC50 (MCF7 [11]): 5.29; Activity (Rattus norvegicus [12]): 52.3 mg; inhibition in vivo at 3 mg/kg/day (Rattus norvegicus [12]; Rattus norvegicus, Sprague-Dawley): 49%; Activity (Rattus norvegicus [13]): 46.32 mg; Activity (Rattus norvegicus [14]): 155%; Activity (Rattus norvegicus [15]): 49%

More lines, main results first:

RBA [5]	pIC50 (MCF7 [4])	SMILES	Activity (Rattus norvegicus [1])	inhibition in vivo at 10 mg/kg/day (Rattus norvegicus [1])	Activity (Rattus norvegicus [2])	Activity (Rattus norvegicus [3])	Activity (MCF7 [4])	also measured
0.095%	5.36	COc1ccc(/C=C2\CC(c3ccc(OCCN4CCCCC4)cc3)Oc3cc(OC)ccc32)cc1 (centres undefined)	104.4 mg	4%	24.63 mg	54%		
0.006%	5.70	COc1ccc(/C=C2\CC(c3ccc(OCCN(C)C)cc3)Oc3cc(OC)ccc32)cc1 (centres undefined)	85.4 mg	21%	46.3 mg	189%		
0.095%	5.13	COc1ccc(/C=C2\CC(c3ccc(OCCN4CCCC4)cc3)Oc3cc(OC)ccc32)cc1 (centres undefined)	92.3 mg	15%	39.57 mg	147%		
< 0.001%	5.18	COc1ccc(C(=C2CC(c3ccc(OCCN4CCCCC4)cc3)Oc3cc(OC)ccc32)c2ccc(OC)cc2)cc1 (centres undefined)	81.7 mg	26%	52.5 mg	168%		
